According to ChEMBL document CHEMBL4602675, “The Marine Natural Product Manzamine A Inhibits Cervical Cancer by Targeting the SIX1 Protein” (J Nat Prod, 2020):
Calls of active or inactive are those of the source. No cut-off for these calls is given here.

How the values were obtained:
C-33-A = experiment: Antiproliferative activity against human C33A cells assessed as reduction in cell viability at 2 to 4 uM incubated up to 72 hrs by CellTiter-Glo assay; format: functional, cell-based
HeLa = experiment: Antiproliferative activity against human HeLa cells assessed as reduction in cell viability at 2 to 4 uM incubated up to 72 hrs by CellTiter-Glo assay; format: functional, cell-based
SiHa = experiment: Antiproliferative activity against human SiHa cells assessed as reduction in cell viability at 2 to 4 uM incubated up to 72 hrs by CellTiter-Glo assay; format: functional, cell-based
Ca-Ski = experiment: Antiproliferative activity against human CaSki cells assessed as reduction in cell viability at 2 to 4 uM incubated up to 72 hrs by CellTiter-Glo assay; format: functional, cell-based
[1] = molecular target: T1, Homeobox protein SIX1 (Homo sapiens) (UniProt Q15475); experiment: Inhibition of SIX1 in human C33A cells at 40 uM after 48 hrs by Western blot analysis; format: cell-based; details: C-33-A
T1 sequence (whole entry): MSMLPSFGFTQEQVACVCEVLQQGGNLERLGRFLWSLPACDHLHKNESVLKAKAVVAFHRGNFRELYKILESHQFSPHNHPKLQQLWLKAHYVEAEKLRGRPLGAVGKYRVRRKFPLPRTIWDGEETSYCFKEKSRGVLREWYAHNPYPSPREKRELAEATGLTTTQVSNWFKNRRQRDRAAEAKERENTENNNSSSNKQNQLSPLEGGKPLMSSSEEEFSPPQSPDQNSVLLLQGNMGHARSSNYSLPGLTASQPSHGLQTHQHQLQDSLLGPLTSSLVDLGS
In short: (§1)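 Cells seeded at 1 × 10^6 per 100 mm dish and treated next day at 10, 20 or 40 μM for 48 h. Harvested by trypsinization, PBS-washed, and lysed in RIPA buffer with protease inhibitors. Equal protein by colorimetric assay went to SDS-PAGE and PVDF. Primary antibody 1:500, blocked and diluted in 5% nonfat milk/TBST (SIX1) or 3% BSA (CK2α). HRP secondary 1:2000; chemiluminescent detection.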

[2] = molecular target: T1, Homeobox protein SIX1 (Homo sapiens); experiment: Inhibition of SIX1 in human SiHa cells at 40 uM after 48 hrs by Western blot analysis; format: cell-based; in short: as §1
[3] = molecular target: T1, Homeobox protein SIX1 (Homo sapiens); experiment: Inhibition of SIX1 in human HeLa cells at 40 uM after 48 hrs by Western blot analysis; format: cell-based; in short: as §1
[4] = molecular target: T1, Homeobox protein SIX1 (Homo sapiens); experiment: Inhibition of SIX1 in human CaSki cells at 40 uM after 48 hrs by Western blot analysis; format: cell-based; details: Ca-Ski; in short: as §1
[5] = molecular target: Casein kinase II subunit alpha (Homo sapiens) (UniProt P68400); details: C-33-A, 40 uM
[6] = molecular target: Casein kinase II subunit alpha (Homo sapiens) (UniProt P68400); details: HeLa, 40 uM
[7] = molecular target: Casein kinase II subunit alpha (Homo sapiens) (UniProt P68400); details: SiHa, 40 uM
[8] = molecular target: Casein kinase II subunit alpha (Homo sapiens) (UniProt P68400); details: Ca-Ski, 40 uM
[9] = Toxicity in po dosed mouse; format: organism-based; details: in vivo
Keratinocyte = experiment: Cytotoxicity against human Keratinocytes assessed as reduction in cell viability at 4 uM incubated up to 72 hrs by trypan blue staining based cell counting assay

Casein kinase II subunit alpha (Homo sapiens), sequence (P68400 whole entry, looked up): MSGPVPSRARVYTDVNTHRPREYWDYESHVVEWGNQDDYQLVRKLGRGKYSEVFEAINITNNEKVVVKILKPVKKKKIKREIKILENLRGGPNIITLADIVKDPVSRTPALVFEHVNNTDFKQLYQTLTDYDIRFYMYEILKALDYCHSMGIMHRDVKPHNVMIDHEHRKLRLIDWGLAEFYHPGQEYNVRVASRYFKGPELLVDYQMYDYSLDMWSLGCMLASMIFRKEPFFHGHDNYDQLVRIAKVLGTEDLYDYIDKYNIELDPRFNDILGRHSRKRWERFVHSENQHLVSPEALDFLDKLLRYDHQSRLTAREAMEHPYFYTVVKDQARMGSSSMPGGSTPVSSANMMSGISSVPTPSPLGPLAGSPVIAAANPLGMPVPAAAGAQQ

SMILES	Activity (C-33-A)	Activity (HeLa)	Activity (SiHa)	Activity (Ca-Ski)	also measured
O=CC1=C[C@@]2(O)CC/C=C\CCCCN3CC[C@@H]1[C@]1(C[C@@H]4/C=C\CCCCN4[C@H]12)C3	inactive	inactive	inactive	inactive	
O=c1cc(-c2ccc(O)cc2)oc2cc(O)cc(O)c12					inhibition [1]: Active; inhibition [2]: Active; inhibition [3]: Active; inhibition [4]: Active; inhibition [5]: Active; inhibition [6]: Active; inhibition [7]: Active; inhibition [8]: Active
O=C1CCCN2[C@@H](CC1)C[C@]13CN4CCCC/C=C\CC[C@](O)(C=C(c5nccc6c5[nH]c5c(O)cccc56)[C@@H]1CC4)[C@H]23	inactive	inactive	inactive	inactive	
CC(=O)Nc1ccc(O)cc1 [ACETAMINOPHEN]					LD50 [9]: 338 mg/kg
Oc1cccc2c1[nH]c1c(C3=C[C@@]4(O)CC/C=C\CCCCN5CC[C@@H]3[C@]3(C[C@@H]6/C=C\CCCCN6[C@H]34)C5)nccc12	Active	Active	Active	Active	Activity (Keratinocyte): Toxic
O[C@]12C=C([C@H]3NCCc4c3[nH]c3ccccc43)[C@@H]3CCN(CCCC/C=C\CC1)C[C@@]31C[C@@H]3/C=C\CCCCN3[C@H]12	inactive	inactive	inactive	inactive	
